Screening results from PubChem BioAssay.
ARNT TACC3 PPI – disruptors of human ARNT/TACC3 interaction. AlphaScreen His-ARNT PAS-B/GST-TACC3 binding, luminescence; TACC3 fragment carries E629A point mutation. Q9Y6A5. inhibition, % at 9.99 µM. hit rate 0.66% among 390,000. AID 623870;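 active means mean inhibition of replicates at least 50% and at least half of replicates each reaching 50%; inconclusive means half or more replicates reach 50% but mean below 50%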;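 further: 0% = complete ARNT plus TACC3 wells and 100% = ARNT alone without TACC3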
FGF22 binding – FGF22 (human) thermal shift binding. Q9HCT0. recombinant FGF22 thermal shift, SYPRO orange fluorescence; percent of sucrose octasulfate shift, DMSO zero. activity (Tm shift, normalised), % at 9.99 µM. hit rate 1.5% among 340,000;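 active means mean Tm shift, scaled 0 neutral to 100 positive control, at about 1.3% or above, every replicate too, limit read from the data; inconclusive means no clear call, values can overlap the other calls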
Target sequence (Q9HCT0 whole entry, looked up): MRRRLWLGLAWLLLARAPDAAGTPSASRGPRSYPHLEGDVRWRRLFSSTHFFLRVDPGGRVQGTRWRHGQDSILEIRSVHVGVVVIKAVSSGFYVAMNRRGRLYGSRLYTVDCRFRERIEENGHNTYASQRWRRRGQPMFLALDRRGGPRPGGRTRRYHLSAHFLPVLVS
DENV2 CPE rescue – protects cells from dengue virus 2 cytopathic effect; hit rate 1.7% among 350,000; CPE inhibition, % at 9.99 µM; DENV2-infected cells, cytopathic effect rescue, plate reader; in the data active means CPE inhibition above about 20%, passing the limit was not always enough; inconclusive means no clear call, values can overlap the other calls; tested in BHK-21 cells;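 further: 0% = median of neutral control wells and 100% = median of positive control wells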
SIRT5 inh – inhibitors of human sirtuin-5 desuccinylase. Purified SirT5, succinyl-peptide AMC, trypsin-coupled fluorescence. hit rate 1.1% among 330,000. inhibition, % at 15 µM. Q9NXA8; in the data active means inhibition above about 15%; inconclusive means no clear call, values can overlap the other calls
Target sequence (Q9NXA8 whole entry, looked up): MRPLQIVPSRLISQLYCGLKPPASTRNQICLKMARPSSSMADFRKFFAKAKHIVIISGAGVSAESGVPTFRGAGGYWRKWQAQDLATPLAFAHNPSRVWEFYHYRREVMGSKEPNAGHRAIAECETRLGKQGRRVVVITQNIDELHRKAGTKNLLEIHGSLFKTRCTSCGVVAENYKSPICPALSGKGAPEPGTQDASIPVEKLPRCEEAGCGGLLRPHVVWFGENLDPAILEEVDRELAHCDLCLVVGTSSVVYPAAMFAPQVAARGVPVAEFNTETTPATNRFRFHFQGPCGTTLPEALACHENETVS
FN deposition inh – fibronectin deposition inhibition | inhibition, % at 12.6 µM | hit rate 0.086% among 350,000 | AH1F fibroblasts, Alexa488-fibronectin deposition fluorescence, overnight;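 active means mean inhibition across replicates of 30% or more, regardless of how many single replicates reach that level; inconclusive means mean under 30% yet at least half of replicates reach 30%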;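 further: positive control wells lacked labelled fibronectin entirely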
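Test system: AH1F fibroblast monolayer depositing Alexa488-labelled fibronectin into matrix. Input: 10000 cells per well. Technique: fluorescence, ex 485 nm, em 525 nm. Buffer or medium: DMEM plus 2% serum, read in PBS. Timing: 1 h cell adhesion before compound, then overnight fibronectin incubation. Compound: single dose, pinned. Read-out basis: inhibition from reduced deposited-fibronectin fluorescence.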
XiGFP reactiv – X-chromosome reactivation activator; XiGFP mouse fibroblasts, % GFP-positive cells imaging, 3 d; cells co-treated with 5-aza-dC sensitizer; scaled so ellipticine positive control = 100%; activation, % at 7.58 µM; hit rate 0.055% among 360,000;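 active means mean normalized replicate activation at least 10% and every replicate at or above 10%; inconclusive means only one of the two criteria met; inactive means mean below 10% and not all replicates reach 10%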;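 further: 0% = median of on-plate neutral control wells and 100% = ellipticine 6 µM median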
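Assay system – SV40-immortalized XiGFP fibroblast cells, line 68-5-11 · Buffer or medium – DMEM supplemented with 5-aza-dC as sensitizing agent · Dosing – one concentration, pinned · Benchmarks – positive control ellipticine, 6 µM final · Times – 3 days compound exposure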
Numbers without * were called inactive; u = inconclusive; x = not tested or not shown; + = active, no number. Sampled rows, rich in hits. Any-hit rate of the full collection: about 3.8%.

SMILES	ARNT TACC3 PPI	FGF22 binding	DENV2 CPE rescue	SIRT5 inh	FN deposition inh	XiGFP reactiv
CN(CC(=O)Nc1ccc(F)cc1)C(=O)CSc1nc2ncc(Cl)cc2[nH]1	-21.9	43.0*	-3.5	1.1	-7.8	0.0
O=C(O)c1ccccc1N/N=C/c1cc(Br)cc(Br)c1O	17.3	43.8*	3.8	-3.8	8.3	0.2
O=C(NCc1ccncc1)c1ccc(N2CCCC2)c([N+](=O)[O-])c1	-1.7	0.1	1.7	0.9	x	0.0
CC(C)CC#Cc1ccc2c(c1)O[C@@H](CN(C)C(=O)c1cnccn1)[C@@H](C)CN([C@@H](C)CO)S2(=O)=O	4.1	-0.1	36.4*	-3.2	x	-1.6
CCCC(=O)N1CC2(CN(C(=O)CC3CC3)C2)c2c(n(C)c3cc(OC)ccc23)[C@H]1CO	x	-0.4	10.2	2.0	x	0.1
c1ccc(CNc2nc(NCc3cccs3)nc3ccsc23)cc1	x	0.1	2.7	-1.4	-0.5	0.0
Cc1ccc(S(=O)(=O)Nc2ccc3c(c2)C(=O)N([C@@H](C)CO)C[C@@H](C)[C@@H](CN(C)C(=O)Nc2cccc4ccccc24)OCCCC[C@@H](C)O3)cc1	33.0	-0.3	-6.7	16.6*	-12.4	0.1
COc1ccccc1C(=O)Nc1ccc(NC(=O)c2ccco2)cn1	-2.7	0.3	-0.5	-2.9	-0.3	x
Cc1cccc(-c2ccc([C@@H]3[C@H]4CN(S(=O)(=O)c5cccc(C)c5)CCCCN4[C@H]3CO)cc2)c1	7.7	0.2	-2.0	5.9	x	0.0
C[C@@H]1CN([C@H](C)CO)C(=O)c2cc(NC(=O)Nc3ccccc3)ccc2O[C@H]1CN(C)C(=O)Nc1ccc(F)cc1	-12.6	0.0	u	-4.8	0.9	-1.0
CCCN1C[C@H](C)[C@@H](OC)CN(C)C(=O)c2ccc(NC(=O)c3ccccc3)cc2OC[C@@H]1C	x	-0.6	23.2*	x	-16.4	0.6
Cc1c(C(=O)NCc2ccc(C#N)cc2)sc(=O)n1Cc1ccccn1	x	-0.2	21.3*	x	6.6	0.0
COc1ccc2c3c(n(C)c2c1)[C@H](CO)N(Cc1cccnc1)CC31CCN(C(=O)NC(C)C)CC1	x	x	x	x	-1.1	0.0
C[C@H]1CN([C@@H](C)CO)C(=O)c2cc(-c3ccccc3F)cnc2O[C@H]1CN(C)Cc1ccccc1	-5.1	0.0	-3.3	-3.0	15.2	-0.2
Nc1nnc(SCC(=O)Nc2ccc(Cl)c(C(=O)O)c2)s1	-1.2	0.2	3.8	16.9*	-0.4	0.0
O=C(Nc1ccc2c(c1)CCC2)c1ccccc1	-10.2	-0.3	44.9*	x	0.9	0.0
O=C(CCCn1c(=S)[nH]c2ccsc2c1=O)NCc1ccco1	32.4	x	x	x	x	x
NC(=O)C[N+]1(CC#CC(O)(c2ccccc2)c2ccccc2)CCCC1	-6.4	4.0*	5.2	-1.6	0.4	0.0
Cc1noc(C)c1CSCC(=O)Nc1cc(Cl)ccc1N1CCCCC1	0.3	-0.1	3.1	8.3	-0.1	-0.1
OCC#Cc1ncc(C(F)(F)F)cc1Cl	-11.7	43.4*	12.6	4.6	5.2	0.0
O=C(Nc1ccccc1)SC1CCCCC1	9.3	43.1*	0.6	x	11.8	0.1
C[C@@H]1CN(C)C(=O)Cc2cc([N+](=O)[O-])ccc2O[C@@H]1CN(C)C(=O)OC(C)(C)C	x	x	x	x	0.2	0.2
COc1cccc(Nc2nc(NCCO)nc(N3CCCC3)n2)c1	+	-0.3	u	x	-3.8	0.0
CCN(C[C@@H]1[C@@H](c2ccccc2)[C@H](CO)N1CC1CC1)C(=O)c1cccc(F)c1	-10.1	-0.4	-2.3	-0.3	-6.5	0.6
C[C@@H]1CCCCO[C@H](CN(C)C(=O)CCC(F)(F)F)[C@@H](C)CN([C@@H](C)CO)C(=O)c2cc(NC(=O)c3ccccc3)ccc2O1	-2.6	0.2	-4.7	8.0	-13.3	-0.1
SMILES	ARNT TACC3 PPI	FGF22 binding	DENV2 CPE rescue	SIRT5 inh	FN deposition inh	XiGFP reactiv
COc1ccc(-c2ccc3c(c2)[C@@H]2[C@@H](CCN2C(=O)C2CCCC2)[C@H](CO)N3C)cc1	x	x	16.6	9.5	-12.7	0.0
CC1CCC(NC(=O)c2cccc(S(=O)(=O)N3CCOCC3)c2)CC1 (centres undefined)	x	43.0*	5.3	x	3.7	0.4
Cc1c(Br)c(O)c(Br)c(O)c1/C=N/n1c(-c2ccccc2)n[nH]c1=S	0.9	x	x	29.8*	x	x
O=C(c1ccccn1)N1CC2(C1)[C@H](c1ccccc1)[C@@H](CO)N2Cc1ccc(F)cc1	x	-0.2	38.9*	-0.2	-16.0	0.0
O=C(CCc1nnc(Cc2c[nH]c3ccccc23)o1)NC1CCCC1	-10.7	-0.3	6.2	-1.6	0.5	-0.3
CC(C)NC(=O)Nc1ccc2c(c1)C(=O)N([C@H](C)CO)C[C@H](C)[C@@H](CN(C)C(=O)c1ccccc1)OCCCC[C@H](C)O2	-5.3	0.0	47.8*	0.2	x	0.0
COc1ccc(NC(=O)N(C)C[C@H]2Oc3c(NC(=O)C4CCCCC4)cccc3C(=O)N([C@@H](C)CO)C[C@H]2C)cc1	-3.0	-0.1	1.5	-1.8	x	-0.7
CCCn1nc(C(=O)Nc2nc3ccccc3[nH]2)c2ccccc2c1=O	x	43.1*	5.3	2.8	-3.4	0.4
Cc1ccc(S(=O)(=O)N(C)C[C@@H]2Oc3ccc(NC(=O)NC4CCCCC4)cc3CC(=O)N([C@@H](C)CO)C[C@@H]2C)cc1	2.2	0.2	35.3*	-4.5	x	-0.8
CN(C)CC(=O)Nc1ccc2c(c1)[C@@H]1C[C@H](CC(=O)NC3CCCCC3)O[C@H](CO)[C@@H]1O2	-3.1	-0.2	-0.9	-3.1	x	0.1
C[C@@H]1CN([C@@H](C)CO)C(=O)c2cc(NS(=O)(=O)c3ccccc3)ccc2O[C@@H](C)CCCCO[C@H]1CN(C)Cc1ccc(C(=O)O)cc1	-4.1	-0.1	x	x	2.1	0.3
CC(=O)NC[C@H]1[C@@H](c2ccc(C3=CCCC3)cc2)[C@@H](CO)N1C(=O)C1CCC1	x	x	-7.6	-1.4	x	0.1
S=C(NCC1CCCO1)NC1CCCCC1 (centres undefined)	-2.7	43.3*	2.2	-2.3	2.6	0.0
Cc1nc2ccc(NC(=O)c3cc(S(=O)(=O)N4CCOCC4)ccc3C)cc2s1	7.3	x	x	x	x	x
CNc1nc(NCc2ccccc2)c2sccc2n1	x	-0.2	1.4	19.5*	13.0	0.0
O=[N+]([O-])c1ccccc1S(=O)(=O)Nc1nc2ccccc2s1	0.5	0.7	2.0	-1.1	10.7	0.0
